The M2OR odorant receptor database

These compounds were tested against T1, OR2M3 (Homo sapiens) (UniProt Q8NG83). Conditions: stereoisomer not certain.
T1 sequence (whole entry): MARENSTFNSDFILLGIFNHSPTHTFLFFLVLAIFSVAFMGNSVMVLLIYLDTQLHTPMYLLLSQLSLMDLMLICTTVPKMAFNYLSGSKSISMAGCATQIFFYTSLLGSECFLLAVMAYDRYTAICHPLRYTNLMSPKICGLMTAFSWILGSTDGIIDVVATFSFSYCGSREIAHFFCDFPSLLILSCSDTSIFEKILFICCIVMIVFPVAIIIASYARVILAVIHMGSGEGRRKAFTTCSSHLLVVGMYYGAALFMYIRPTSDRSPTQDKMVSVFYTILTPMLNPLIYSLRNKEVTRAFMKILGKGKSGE
Summary of the method: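 Transient luciferase assays in mammalian cell lines were common, though methods varied by source. The values come from published papers and their supplementary material, with extra details from the original authors when needed. Responsive refers to a measured signal the original authors judged statistically different from baseline, and non-responsive (inactive) to the remainder.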
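Note: active if original authors judged signal statistically different from baseline.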

Odorant receptor agonist call, inactive:
C=CC(=C)CCC=C(C)C
COc1nccnc1CC(C)C
CCCC1CCCC(=O)O1 (configuration not stated)
CCCC(=O)OC
C=C1CCC2(C(C)C)CC12 (configuration not stated)
C=Cc1ccc(O)cc1
CC=CC(=O)C(C)CC (configuration not stated)
CC1=CCC(C(C)C)C=C1 (configuration not stated)
CCCCCCCC1CCCC(=O)O1 (configuration not stated)
CSC
CCCCCC1CCC(=O)O1 (configuration not stated)
C=CC(=O)CC
Cc1c[nH]c2ccccc12
Cc1cccc(O)c1
CCCC(=O)OCC
CCOC(C)OCC
CC=CC(=O)C1=C(C)CCCC1(C)C
CCCSSCCC
COc1ccc2ccc(=O)oc2c1
Cc1occc1S
CSCCC=O
CC=O
C=CCSC
CCCc1ccc(O)c(OC)c1
CCC(C)c1nccnc1OC (configuration not stated)
CCCCC1CCC(=O)O1 (configuration not stated)
COC(=O)C=Cc1ccccc1
CCc1cccc(O)c1
CC(C)(S)CCOC=O
CC=Cc1ccc(OC)cc1
CC(C)CCCCCCCCCCC=O
CCC(=O)C(C)=O
CCC(C)COC(C)=O (configuration not stated)
CCc1ccc(O)c(OC)c1
CC(=O)C(C)O (configuration not stated)
CCO
CC(=O)C1=NCCS1
